Source: ChEMBL document CHEMBL1154321, “Benzoxazole piperidines as selective and potent somatostatin receptor subtype 5 antagonists” (Bioorg Med Chem Lett, 2009)
Converted amounts (≈) assume the structure as drawn.

How the values were obtained:
[1] = biological target: Somatostatin receptor type 4 (Homo sapiens, UniProt P31391); assay: Displacement of SST14 from human recombinant SST4 receptor
How it was run: (§1)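 Membranes prepared by sonication from cells expressing the SST receptor subtype, incubated with radiolabeled 11-Tyr SST-14 tracer and test compound at varying concentrations; non-labeled SST-14 defined non-specific binding. Incubation stopped by glass-fiber filtration, bound radioactivity counted; IC50 for half-maximal binding inhibition estimated and Ki derived.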

[2] = Dissociation constant, pKa by spectrophotometry; assay type: physicochemical
Homo sapiens = species on record: Homo sapiens; assay: Selectivity ratio of Ki for human histamine H1 receptor to Ki for human SST5 receptor
[3] = biological target: Somatostatin receptor type 3 (Homo sapiens, UniProt P32745); assay: Displacement of SST14 from human recombinant SST3 receptor; how it was run: as §1
Histamine H1 receptor = Histamine H1 receptor (Homo sapiens, UniProt P35367); assay: Binding affinity to human histamine H1 receptor
[4] = Octanol-TAPSO partition coefficient, log D at pH 7.4 by spectrophotometry; assay type: physicochemical; conditions: octanol/TAPSO buffer
How it was run: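 Spectrophotometric log D in 1-octanol/50 mM TAPSO buffer, pH 7.4, containing 5% (v/v) DMSO.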

[5] = biological target: Somatostatin receptor type 5 (Homo sapiens, UniProt P35346); assay: Displacement of SST14 from human recombinant SST5 receptor expressed in CHO cells by radioligand binding assay; assay type: cell-based; how it was run: as §1
[6] = sPermeability by PAMPA; assay type: ADME; conditions: read-out: permeability
How it was run: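 Parallel artificial membrane permeation; Pe categorized as low (<0.1), medium (0.1–1.0) or high (>1.0).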

[7] = Solubility in phosphate buffer at pH 6.5 by lyophilization solubility assay; assay type: physicochemical
How it was run: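 Lyophilized DMSO stock solutions redissolved in 50 mM phosphate buffer, pH 6.5; solubility read spectrophotometrically.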

[8] = biological target: Somatostatin receptor type 2 (Homo sapiens, UniProt P30874); assay: Displacement of SST14 from human recombinant SST2 receptor; how it was run: as §1
Somatostatin receptor type 2, sequence (P30874 whole entry): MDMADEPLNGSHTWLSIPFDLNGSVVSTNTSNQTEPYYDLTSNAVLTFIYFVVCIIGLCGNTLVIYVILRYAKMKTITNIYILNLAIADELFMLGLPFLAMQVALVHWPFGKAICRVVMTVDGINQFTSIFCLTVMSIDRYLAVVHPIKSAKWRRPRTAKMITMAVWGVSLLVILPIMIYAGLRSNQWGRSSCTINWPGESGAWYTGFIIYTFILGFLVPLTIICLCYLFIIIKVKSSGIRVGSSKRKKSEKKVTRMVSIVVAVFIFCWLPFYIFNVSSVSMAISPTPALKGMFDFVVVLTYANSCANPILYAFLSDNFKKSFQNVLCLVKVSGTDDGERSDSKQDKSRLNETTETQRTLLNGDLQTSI

Somatostatin receptor type 5, sequence (P35346 whole entry): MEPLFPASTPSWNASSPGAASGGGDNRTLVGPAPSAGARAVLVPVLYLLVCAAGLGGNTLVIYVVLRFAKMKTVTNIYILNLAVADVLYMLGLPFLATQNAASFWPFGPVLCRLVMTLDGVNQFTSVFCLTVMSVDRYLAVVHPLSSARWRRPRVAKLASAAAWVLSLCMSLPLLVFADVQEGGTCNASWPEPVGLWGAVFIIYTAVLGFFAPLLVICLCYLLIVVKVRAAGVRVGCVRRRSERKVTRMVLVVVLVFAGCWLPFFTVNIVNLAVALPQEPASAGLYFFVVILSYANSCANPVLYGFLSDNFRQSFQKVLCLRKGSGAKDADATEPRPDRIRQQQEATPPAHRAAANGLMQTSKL
Somatostatin receptor type 3, sequence (P32745 whole entry): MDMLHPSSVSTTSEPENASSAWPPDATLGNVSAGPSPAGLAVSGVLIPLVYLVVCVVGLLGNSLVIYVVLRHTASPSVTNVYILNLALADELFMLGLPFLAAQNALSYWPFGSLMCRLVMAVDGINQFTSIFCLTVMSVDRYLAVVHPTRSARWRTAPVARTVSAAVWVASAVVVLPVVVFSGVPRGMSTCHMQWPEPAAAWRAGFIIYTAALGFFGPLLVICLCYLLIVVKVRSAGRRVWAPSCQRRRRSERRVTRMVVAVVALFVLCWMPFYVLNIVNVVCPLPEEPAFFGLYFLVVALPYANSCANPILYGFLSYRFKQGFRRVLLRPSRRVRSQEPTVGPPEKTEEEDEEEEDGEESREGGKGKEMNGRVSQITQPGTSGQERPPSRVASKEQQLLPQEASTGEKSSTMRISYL
Somatostatin receptor type 4, sequence (P31391 whole entry): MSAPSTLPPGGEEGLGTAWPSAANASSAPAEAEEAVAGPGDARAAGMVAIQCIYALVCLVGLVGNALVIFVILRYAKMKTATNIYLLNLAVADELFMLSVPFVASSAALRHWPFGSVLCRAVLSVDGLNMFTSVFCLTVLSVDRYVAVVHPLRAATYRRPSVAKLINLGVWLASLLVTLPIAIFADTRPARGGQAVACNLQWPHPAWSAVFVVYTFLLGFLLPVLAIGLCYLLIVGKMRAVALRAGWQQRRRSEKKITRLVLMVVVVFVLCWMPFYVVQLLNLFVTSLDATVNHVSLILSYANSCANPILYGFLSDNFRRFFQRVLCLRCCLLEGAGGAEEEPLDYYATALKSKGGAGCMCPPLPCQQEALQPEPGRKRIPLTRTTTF
Histamine H1 receptor, sequence (P35367 whole entry): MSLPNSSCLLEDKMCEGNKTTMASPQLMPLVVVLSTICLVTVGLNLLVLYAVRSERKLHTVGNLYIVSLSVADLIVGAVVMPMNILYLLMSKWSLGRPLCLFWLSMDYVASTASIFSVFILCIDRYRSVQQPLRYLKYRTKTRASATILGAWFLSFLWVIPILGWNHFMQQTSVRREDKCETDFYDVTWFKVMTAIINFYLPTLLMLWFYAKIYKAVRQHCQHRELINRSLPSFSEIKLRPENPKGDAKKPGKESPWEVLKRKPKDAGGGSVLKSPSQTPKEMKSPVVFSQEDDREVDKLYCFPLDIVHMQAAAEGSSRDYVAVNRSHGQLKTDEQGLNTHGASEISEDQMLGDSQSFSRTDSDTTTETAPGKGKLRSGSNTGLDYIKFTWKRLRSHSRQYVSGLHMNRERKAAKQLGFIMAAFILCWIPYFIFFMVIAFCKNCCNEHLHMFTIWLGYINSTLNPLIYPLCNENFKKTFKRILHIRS

Row | Structure (SMILES) | Ki [1] | pKa [2] | Ratio Ki (Homo sapiens) | Ki [3] | Ki (Histamine H1 receptor) | logD [4] | Ki [5] | Papp [6] | solubility [7] | Ki [8]
1 | CCOc1cc(CN2CCC(Nc3nc4cc(Cl)c(S(N)(=O)=O)cc4o3)CC2)ccc1OC | > 10 µM | 7.92 | 3 | > 10 µM | 1.01 µM | 2.67 | 0.343 µM | 11 nm/s | 0.338 mg/mL (≈ 683 µM) | > 10 µM
2 | CCOc1cc(CN2CCC(Nc3nc4ccccc4[nH]3)CC2)ccc1OC | > 10 µM |  |  | > 10 µM |  |  | > 1 µM |  |  | > 10 µM
3 | CCOC(=O)c1c(OCC)cc(CN2CCC(Nc3nc4ccccc4o3)CC2)cc1OCC | > 10 µM |  |  | > 10 µM |  |  | 0.156 µM |  |  | > 10 µM
4 | CCOc1cc(CN2CCC(Nc3nc4ncccc4o3)CC2)ccc1OC | > 10 µM |  |  | > 10 µM |  |  | > 1 µM |  |  | > 10 µM
5 | CCOc1cc(NCc2cccc(Nc3nc4ccccc4s3)c2)ccc1OC | > 10 µM |  |  | > 10 µM |  |  | > 1 µM |  |  | > 10 µM
6 | CCOc1cc(CN2CCC(Nc3nc4ccccc4o3)CC2)ccc1O | > 10 µM |  |  | > 10 µM |  |  |  |  |  | > 10 µM
7 | CCOc1cc(CN2CCC(Nc3nc4ccccc4o3)CC2)ccc1OC1CC1 | > 10 µM |  |  | > 10 µM |  |  | 0.537 µM |  |  | > 10 µM
8 | CCOc1cc(CN2CCC(Nc3nc4ccncc4o3)CC2)ccc1OC | > 10 µM |  |  | > 10 µM |  |  | 0.72 µM |  |  | > 10 µM
9 | COc1ccc(CN2CCC(Nc3nc4ccccc4o3)CC2)cc1OC1CCCC1 | > 10 µM |  |  | > 10 µM |  |  |  |  |  | > 10 µM
10 | COc1ccc(CCN2CCC(Nc3nc4ccccc4n3Cc3ccc(F)cc3)CC2)cc1 [ASTEMIZOLE] | > 10 µM |  |  | > 10 µM |  |  |  |  |  | > 10 µM
11 | CCOc1cc(CN2CCC(Nc3nc4cc(S(=O)(=O)CC)ccc4o3)CC2)cc(OC2CCOCC2)c1 | > 10 µM | 7.55 | 698 | > 10 µM | 38.4 µM | 3.13 | 0.055 µM | 17.5 nm/s | 0.183 mg/mL (≈ 337 µM) | > 10 µM
12 | CCNc1cc(CN2CCC(Nc3nc4ccccc4o3)CC2)ccc1OC | > 10 µM |  |  | > 10 µM |  |  | 0.371 µM |  |  | > 10 µM
13 | CCOc1cc(CN2CCC(Nc3nc4cc(S(=O)(=O)N(C)C)ccc4o3)CC2)cc(OCC)c1-n1cccc1 | > 10 µM |  | 96 | > 10 µM | 5 µM | 2.89 | 0.052 µM | 13.1 nm/s | 0.022 mg/mL (≈ 38.8 µM) | > 10 µM
14 | CCOc1cc(N2CCN(C(=O)Nc3nc4ccccc4s3)CC2)ccc1OC | > 10 µM |  |  | > 10 µM |  |  | > 1 µM |  |  | > 10 µM
15 | CCOc1cc(CN2CCC(Nc3nc4cc(Cl)ccc4o3)CC2)ccc1OC | > 10 µM |  |  | > 10 µM |  |  | 0.194 µM |  |  | > 10 µM
16 | CCOc1cc(CN2CCC(Nc3nc4ccccc4o3)CC2)c(F)c(OCC)c1 | > 10 µM |  |  | > 10 µM |  |  | > 1 µM |  |  | > 10 µM
17 | CCOc1cc(NC2CCN(c3nc4ccccc4s3)CC2)ccc1OC | > 10 µM |  |  | > 10 µM |  |  | > 1 µM |  |  | > 10 µM
18 | CCOc1cc(CN2CCC(Nc3nc4ccc(Cl)cc4s3)CC2)ccc1OC | > 10 µM |  |  | > 10 µM |  |  | 0.361 µM |  |  | > 10 µM
19 | CCOc1cc(CN2CCC(Nc3nc4ccccc4o3)CC2)cc(OCC)c1F | > 10 µM |  |  | > 10 µM |  |  | 0.178 µM |  |  | > 10 µM
20 | CCOc1cc(NC2CCC(NCc3nc4ccccc4s3)CC2)ccc1OC (stereo not drawn) | > 10 µM |  |  | > 10 µM |  |  | > 1 µM |  |  | > 10 µM
21 | CCOc1cc(CN2CCC(Nc3nc4ccccc4o3)CC2)ccc1C(F)(F)F | > 10 µM |  |  | > 10 µM |  |  | 0.524 µM |  |  | > 10 µM

Row | Structure (SMILES) | Ki [1] | pKa [2] | Ratio Ki (Homo sapiens) | Ki [3] | Ki (Histamine H1 receptor) | logD [4] | Ki [5] | Papp [6] | solubility [7] | Ki [8]
22 | CCOc1cc(CN2CCC(Nc3nc4ccccc4o3)CC2)cnc1OC | > 10 µM |  |  | > 10 µM |  |  | > 1 µM |  |  | > 10 µM
23 | COc1ccc(CN2CCC(Nc3nc4ccccc4o3)CC2)cc1OC | > 10 µM |  |  | > 10 µM |  |  | 0.472 µM |  |  | > 10 µM
24 | CC(C)Oc1cc(CN2CCC(Nc3nc4ccccc4o3)CC2)cc(OC(C)C)c1 | > 10 µM |  |  | > 10 µM |  |  | 0.031 µM |  |  | > 10 µM
25 | CCOc1cc(CN2CCC(Nc3nc4ccccc4o3)CC2)ccc1C | > 10 µM |  |  | > 10 µM |  |  |  |  |  | > 10 µM
26 | CCOc1cc(CN2CCC(Nc3nc4ccccc4o3)CC2)ccc1OC(C)C | > 10 µM |  |  | > 10 µM |  |  | > 1 µM |  |  | > 10 µM
27 | COc1ccc(CN2CCC(Nc3nc4ccccc4o3)CC2)cc1OCCF | > 10 µM |  |  | > 10 µM |  |  | 0.487 µM |  |  | > 10 µM
28 | CCOc1cc(CN2CCC(Nc3nc4ccccc4o3)CC2)ccc1F | > 10 µM | 7.79 | 4.3 | > 10 µM | 0.826 µM | 3.63 |  | 43.3 nm/s | > 0.452 mg/mL | > 10 µM
29 | CCOc1cc(CN2CCC(Nc3nc4cc(NC(C)=O)ccc4o3)CC2)ccc1OC | > 10 µM |  |  | > 10 µM |  |  | 0.357 µM |  |  | > 10 µM
30 | CCOc1cc(CN2CCC(Nc3nc4ccccc4o3)CC2)c(F)cc1OCCO | > 10 µM |  |  | > 10 µM |  |  | > 1 µM |  |  | > 10 µM
31 | CCOc1cc(NC2CCC(Nc3nc4ccccc4s3)CC2)ccc1OC (stereo not drawn) | > 10 µM |  |  | > 10 µM |  |  | > 1 µM |  |  | > 10 µM
32 | CCOc1cc(CN2CCC(Nc3nc4cc([N+](=O)[O-])ccc4o3)CC2)ccc1OC | > 10 µM |  |  | > 10 µM |  |  | 0.252 µM |  |  | > 10 µM
33 | CCOc1cc(CN2CCC(Nc3nc4cc(S(=O)(=O)N(C)C)ccc4o3)CC2)ccc1OC | > 10 µM |  |  | > 10 µM |  |  | 0.226 µM |  |  | > 10 µM
34 | CCCOc1cc(CN2CCC(Nc3nc4ccccc4o3)CC2)ccc1OC | > 10 µM |  |  | > 10 µM |  |  |  |  |  | > 10 µM
35 | CCOc1cc(CN2CCC(Nc3nc4ccccc4s3)CC2)ccc1OC | > 10 µM |  |  | > 10 µM |  |  | 0.33 µM |  |  | > 10 µM
36 | CCOc1cc(CN2CCC(C(=O)Nc3nc4ccccc4s3)CC2)ccc1OC | > 10 µM |  |  | > 10 µM |  |  | > 1 µM |  |  | > 10 µM
37 | COc1ccc(CN2CCC(Nc3nc4ccccc4o3)CC2)cc1OCC(C)C | > 10 µM |  |  | > 10 µM |  |  |  |  |  | > 10 µM
38 | CCOc1cc(CN2CCC(Nc3nc4cccnc4s3)CC2)ccc1OC | > 10 µM |  |  | > 10 µM |  |  | 0.309 µM |  |  | > 10 µM
39 | CCOc1cc(CN2CCC(Nc3nc4cc(Cl)c(S(N)(=O)=O)cc4o3)CC2)cc(OCC)c1F | > 10 µM | 7.61 |  | > 10 µM |  | 2.78 | 0.252 µM | 24.5 nm/s | 0.032 mg/mL (≈ 60.7 µM) | > 10 µM
40 | CCOc1cc(CN2CCC(Nc3nc4cc(OC(F)(F)F)ccc4o3)CC2)ccc1OC | > 10 µM |  |  | > 10 µM |  |  | 0.354 µM |  |  | > 10 µM
41 | CCOc1cc(CN2CCC(Nc3nc4cccnc4o3)CC2)ccc1OC | > 10 µM |  |  | > 10 µM |  |  | 0.633 µM |  |  | > 10 µM
42 | CCOc1cc(CN2CCC(Nc3nc4ccccc4o3)CC2)cc(OCC)c1N | > 10 µM |  |  | > 10 µM |  |  | 0.033 µM |  |  | > 10 µM
